Measurements as given in ChEMBL document CHEMBL1154191, “Evaluation of spirocyclic 3-(3-fluoropropyl)-2-benzofurans as sigma1 receptor ligands for neuroimaging with positron emission tomography” (J Med Chem, 2009).

Tests used:
Stomach = test: Biodistribution in CD1 mouse stomach assessed per gram of wet tissue at 400 to 600 kBq, iv after 30 mins post-injection by gamma counting; type: ADME, organism-based; conditions: in vivo, 0.5 h
In short: (§1)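 Female CD-1 mice (~8-12 weeks, 20-28 g), habituated ≥48 h and fasted 24 h with water available. The [18F] tracer (>150 GBq/μmol at end of synthesis) was given in 200 μL saline into the tail vein of conscious animals. At each time point, n=4-5, mice were anaesthetised, blood and urine sampled, then killed by cervical dislocation. Organs were weighed and γ-counted, and values calculated as % ID/g wet tissue.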

[1] = Metabolic stability in CD1 mouse urine assessed as formation of hydrophilic and lipophilioc radiometabolite at 200 to 300 MBq, iv after 45 mins post-injection by radio-HPLC and radio-TLC; type: ADME, organism-based; conditions: in vivo, 0.75 h
Pancreas [2] = test: Biodistribution in CD1 mouse pancreas assessed per gram of wet tissue at 400 to 600 kBq, iv after 5 mins post-injection by gamma counting; type: ADME, organism-based; conditions: in vivo; in short: as §1
Mus musculus = test: Plasma concentration in CD1 mouse assessed per gram of wet tissue at 400 to 600 kBq, iv after 5 mins post-injection by gamma counting; type: ADME, organism-based; conditions: in vivo
In short: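 Female CD-1 mice (~8-12 weeks, 20-28 g), fasted 24 h with free access to water. 400-600 kBq [18F] tracer in 200 μL saline given by tail vein to conscious mice. At 5, 30, 60 or 120 min pi (n=4-5 per time) mice anaesthetised, blood taken, then euthanised. Samples weighed, γ-counted, %ID/g wet tissue calculated.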

Pancreas [3] = test: Biodistribution in CD1 mouse pancreas assessed per gram of wet tissue at 400 to 600 kBq, iv after 60 mins post-injection by gamma counting; type: ADME, organism-based; conditions: in vivo, 1 h; in short: as §1
Heart = test: Biodistribution in CD1 mouse heart assessed per gram of wet tissue at 400 to 600 kBq, iv after 120 mins post-injection by gamma counting; type: ADME, organism-based; conditions: in vivo, 2 h
In short: (§2)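 Female CD-1 mice (~8-12 weeks, 20-28 g) were fasted 24 h with free water. Conscious mice got 400-600 kBq [¹⁸F] tracer in saline by tail vein. At 5, 30, 60 or 120 min (n=4-5 per time) they were anesthetized, blood and urine sampled, then killed by cervical dislocation. Organs were weighed and γ-counted, giving % ID/g wet tissue.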

[4] = Biodistribution in CD1 mouse urine assessed per gram of wet bladder at 400 to 600 kBq, iv after 60 mins post-injection by gamma counting in presence of 1 mg/kg, ip sigma 1/sigma 2 receptor antagonist haloperidol treated before compound addition; type: organism-based; set-up: route intravenous; conditions: in vivo, 1 h
In short: (§3)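 They were killed at 60 min pi, and organs were weighed and γ-counted as % ID/g wet tissue. Comparison with controls used Student's t test (independent, two-tailed).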

Lung [5] = test: Biodistribution in CD1 mouse lung assessed per gram of wet tissue at 400 to 600 kBq, iv after 120 mins post-injection by gamma counting; type: ADME, organism-based; conditions: in vivo, 2 h; in short: as §1
[6] = Biodistribution in CD1 mouse thymus assessed per gram of wet tissue at 400 to 600 kBq, iv after 60 mins post-injection by gamma counting in presence of 1 mg/kg, ip sigma 1/sigma 2 receptor antagonist haloperidol treated before compound addition; type: organism-based; set-up: route intravenous; conditions: in vivo, 1 h; in short: as §3
Cerebellum [7] = test: Biodistribution in CD1 mouse cerebellum assessed per gram of wet tissue at 400 to 600 kBq, iv after 120 mins post-injection by gamma counting; type: ADME, organism-based; conditions: in vivo, 2 h; in short: as §2
Blood = test: Biodistribution in CD1 mouse blood assessed per gram of wet tissue at 400 to 600 kBq, iv after 120 minspost-injection by gamma counting; type: ADME, organism-based; conditions: in vivo, 2 h; in short: as §2
[8] = Biodistribution in CD1 mouse thymus assessed per gram of wet tissue at 400 to 600 kBq, iv after 30 mins post-injection by gamma counting; type: ADME, organism-based; conditions: in vivo, 0.5 h; in short: as §1
[9] = Biodistribution in CD1 mouse adrenal gland assessed per gram of wet tissue at 400 to 600 kBq, iv after 5 mins post-injection by gamma counting; type: ADME, organism-based; conditions: in vivo; in short: as §2
Lung [10] = test: Biodistribution in CD1 mouse lung assessed per gram of wet tissue at 400 to 600 kBq, iv after 60 mins post-injection by gamma counting in presence of 1 mg/kg, ip sigma 1/sigma 2 receptor antagonist haloperidol treated before compound addition; type: organism-based; set-up: route intravenous; conditions: in vivo, 1 h; in short: as §3
Intestine [11] = test: Biodistribution in CD1 mouse intestine assessed per gram of wet tissue at 400 to 600 kBq, iv after 60 mins post-injection by gamma counting in presence of 1 mg/kg, ip sigma 1/sigma 2 receptor antagonist haloperidol treated before compound addition; type: organism-based; set-up: dose 1 mg/kg, route intravenous; conditions: in vivo, 1 h
In short: (§4)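 Blocking arm in fasted female CD-1 mice (n=5). […] Animals were killed at 60 min post-injection, and organs were weighed and γ-counted as % ID/g wet tissue. Percent change was taken against the 60 min control group, with two-tailed unpaired Student's t test.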

[12] = Ratio of drug level in cerebellum to plasma in CD1 mouse at 400 to 600 kBq, iv after 60 mins post-injection; type: ADME, organism-based
In short: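 Female CD-1 mice (~8-12 weeks, 20-28 g), fasted 24 h with free water; 400-600 kBq tracer in 200 μL saline by tail vein into conscious animals. Killed at set times pi (n=4-5 per time); blood and organs weighed, γ-counted, expressed as % ID/g wet tissue; ratio from cerebellum and plasma uptake.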

Kidney = test: Biodistribution in CD1 mouse kidney assessed per gram of wet tissue at 400 to 600 kBq, iv after 120 mins post-injection by gamma counting; type: ADME, organism-based; conditions: in vivo, 2 h; in short: as §2
Lung [13] = test: Biodistribution in CD1 mouse lung assessed per gram of wet tissue at 400 to 600 kBq, iv after 30 mins post-injection by gamma counting; type: ADME, organism-based; conditions: in vivo, 0.5 h; in short: as §1
Intestine [14] = test: Biodistribution in CD1 mouse intestine assessed per gram of wet tissue at 400 to 600 kBq, iv after 60 mins post-injection by gamma counting; type: ADME, organism-based; conditions: in vivo, 1 h; in short: as §2
Cerebellum [15] = test: Biodistribution in CD1 mouse cerebellum assessed per gram of wet tissue at 400 to 600 kBq, iv after 60 mins post-injection by gamma counting; type: ADME, organism-based; conditions: in vivo, 1 h; in short: as §2
Pancreas [16] = test: Biodistribution in CD1 mouse pancreas assessed per gram of wet tissue at 400 to 600 kBq, iv after 120 mins post-injection by gamma counting; type: ADME, organism-based; conditions: in vivo, 2 h; in short: as §1
Pancreas [17] = test: Biodistribution in CD1 mouse pancreas assessed per gram of wet tissue at 400 to 600 kBq, iv after 60 mins post-injection by gamma counting in presence of 1 mg/kg, ip sigma 1/sigma 2 receptor antagonist haloperidol treated before compound addition; type: organism-based; set-up: route intravenous; conditions: in vivo, 1 h; in short: as §3
[18] = Biodistribution in CD1 mouse adrenal gland assessed per gram of wet tissue at 400 to 600 kBq, iv after 60 mins post-injection by gamma counting in presence of 1 mg/kg, ip sigma 1/sigma 2 receptor antagonist haloperidol treated before compound addition; type: organism-based; set-up: dose 1 mg/kg, route intravenous; conditions: in vivo, 1 h; in short: as §4
Femur = test: Biodistribution in CD1 mouse femur assessed per gram of wet tissue at 400 to 600 kBq, iv after 60 mins post-injection by gamma counting; type: ADME, organism-based; conditions: in vivo, 1 h; in short: as §2
Spleen = test: Biodistribution in CD1 mouse spleen assessed per gram of wet tissue at 400 to 600 kBq, iv after 120 mins post-injection by gamma counting; type: ADME, organism-based; conditions: in vivo, 2 h; in short: as §1

[18F]CCCC1OC2(CCN(Cc3ccccc3)CC2)c2ccccc21 (stereo not given)
Drug uptake (Stomach): 5.13 %ID
Activity [1]: 98%
Drug uptake (Pancreas [2]): 8.76 %ID
Drug uptake (Mus musculus): 1.85 %ID
Drug uptake (Pancreas [3]): 8.92 %ID
Drug uptake (Heart): 1.52 %ID
Drug uptake [4]: 22.5 %ID
Drug uptake (Lung [5]): 3.37 %ID
Drug uptake [6]: 2.36 %ID
Drug uptake (Cerebellum [7]): 2.41 %ID
Drug uptake (Blood): 0.48 %ID
Drug uptake [8]: 3.26 %ID
Drug uptake [9]: 10.6 %ID
Drug uptake (Lung [10]): 2.11 %ID
Drug uptake (Intestine [11]): 6.6 %ID
Kp at 1 h [12]: 5.75
Drug uptake (Kidney): 3.68 %ID
Drug uptake (Lung [13]): 7.01 %ID
Drug uptake (Intestine [14]): 6.59 %ID
Drug uptake (Cerebellum [15]): 2.99 %ID
Drug uptake (Pancreas [16]): 10.5 %ID
Drug uptake (Pancreas [17]): 3.05 %ID
Drug uptake [18]: 5.72 %ID
Drug uptake (Femur): 3.48 %ID
Drug uptake (Spleen): 4.65 %ID
